Only some compounds are listed: those with a hit (about 2.1% of all), similar ones and a draw of the others.
Autophagy HCS: alters autophagy in cells | MEF GFP-LC3 puncta imaging; test concentration mostly 10 µM | calls only at 10 µM (by protocol) | 0.98% of 190,000 active | AID 463193;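 active means percentage of spot-positive cells more than 3 SD above its plate mean, without a fluorescence outlier flag or 80% toxicity; inconclusive means no clear call, values can overlap the other calls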
Dynein transport: dynein cargo transport inhibition | 3617.4 mouse cells, GR-EGFP nuclear translocation imaging; test concentration mostly 20 µM; stimulated with dexamethasone, 1 µM; stronger effect = lower value | z-score, hits read low | 0.47% of 220,000 active;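 active means plate z-score of nuclear minus cytoplasmic receptor signal below a set negative limit, without overly bright fluorescence or cell loss, cut at about -3.5 in these data, passing the limit was not always enough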;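 further: z-score of nuclear minus cytoplasmic ring GR-EGFP intensity difference per well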
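Medium: Induction medium lacking tetracycline, stripped serum | Probe or stimulus: 1.0 µM final dexamethasone stimulus | Schedule: 48 h induction, then 1 h compound, then 30 min agonist, 37 °C | Signal: Automated 10x imaging of fixed Hoechst-stained cells | Evaluation: Per-cell GR-EGFP intensity, nucleus versus surrounding cytoplasmic ring, well-averaged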
bCat nuc transl: beta-catenin nuclear translocation modulation; nuclear translocation activity, % at 5 µM; 0.3% of 190,000 active; HeLa beta-catenin nuclear translocation, immunofluorescence imaging;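 active means nuclear translocation activity above 50% at 5 µM, with a well cell count of 50 or more; inconclusive means wells under 50 cells across six images, flagged as toxic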;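 further: per-cell ratio of nuclear to cytoplasmic median beta-catenin stain intensity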
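test system = HeLa cells, endogenous beta-catenin | dosing = single 5 µM dose plus 0.02–20 µM confirmation series | times = compound treatment 24 h, 37°C, 5% CO2 | technique = beta-catenin immunofluorescence imaging with DAPI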
MT stabilizer: stabilizes microtubules in HeLa cells; AID 2205; 0.83% of 200,000 active; % tubulin-high responders, % at 10 µM; HeLa tubulin immunostaining HCS, 24 h; share of cells brighter than vehicle mean+2SD;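 active means plate Z-score above 3 for both tubulin-high and condensed-nucleus cell shares, with cell loss under 80%, at 10 µM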;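 further: anti alpha tubulin signal scored within the nucleus-defined area of each cell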
Hsp70 act: switches on Hsp70 transcription; HeLa Hsp70 promoter luciferase reporter, luminescence; scaled: vehicle 0, proteasome-inhibitor control 100%; activation, % at 10 µM; 0.04% of 200,000 active; AID 1203;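 active means activation above the mean across all tested compounds plus 3 SD, cutoff set per campaign, cut at about 5.5% in these data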
Dynein inh conf: dynein cargo transport inhibition, confirmation. shares compounds with Dynein transport. 3617.4 GR-EGFP nuclear translocation imaging, dexamethasone-induced. calls only at 20 µM. 69% of 1,000 active. AID 463116;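 active means inhibition of receptor movement into the nucleus at or above a set limit in both runs, with normal cell brightness and cell count; inconclusive means limit reached in only one run, brightness and count normal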;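 further: dexamethasone at 1 µM final in well for 30 min; nuclear minus cytoplasmic GR-EGFP mean intensity difference in channel 2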
Large screens that a line does not name were inactive (follow-up assays come after a bar, where shown).

CCc1cccc(Nc2cc(C)nc3ncnn23)c1	none
N#Cc1cccc(NC(=O)COC(=O)CCc2nc3ccccc3c(=O)[nH]2)c1	none
CCOC(=O)/C(=C\c1cn(C)c2ccccc12)[N+](=O)[O-]	Dynein transport -3.71 | Dynein inh conf active
CCCCn1c(CCC)nc([N+](=O)[O-])c1Sc1ccc(Cl)cn1	Dynein transport -3.63 (no result: bCat nuc transl) | Dynein inh conf active
COc1ccc(-c2cc(C(F)(F)F)nc(S(=O)(=O)CCCC(=O)Nc3cccnc3Cl)n2)cc1OC	Dynein transport -5.08 | Dynein inh conf active
CCOc1ccc(NC(=O)c2ccc(CC)s2)c([N+](=O)[O-])c1	none
COc1cc(C2NC(=O)C(C#N)=C(Nc3cccc(C)c3)S2)ccc1O (stereo not drawn)	none (no result: Autophagy HCS, MT stabilizer, Hsp70 act)
CC(=O)c1ccc(NC(=O)c2noc3c2CCCCC3)cc1	none
CC1=C(CO)C(=O)OC([C@@H](C)C2CC[C@H]3C4C[C@H]5O[C@]56[C@@H](O)C=CC(=O)[C@]6(C)C4CC[C@]23C)C1 (stereo partly drawn)	Dynein transport -3.81 (no result: Autophagy HCS, MT stabilizer, Hsp70 act) | Dynein inh conf inconclusive
CCOc1ccccc1NC(=S)N(Cc1cc2ccc(C)cc2[nH]c1=O)CC1CCCN1CC (stereo not drawn)	none
NC(N)=Nc1nc2ccccc2o1	none (no result: Autophagy HCS, MT stabilizer, Hsp70 act)
O=C(O)CCCCCNc1ccc2nsnc2c1[N+](=O)[O-]	none
CCC(=O)Nc1ccc2nc(C3CC3)n(Cc3ccccc3)c(=O)c2c1	none
CCN(CC)S(=O)(=O)c1ccc(NC(=O)c2nc3nc(C)cc(C)n3n2)cc1	none (no result: Autophagy HCS, MT stabilizer, Hsp70 act)
O=C1NC(c2ccncc2)Nc2ccccc21 (stereo not drawn)	none
CCCc1nc2oc3c(Cl)ncnc3c2c2c1CCCC2	Dynein transport -5.48 (no result: Autophagy HCS, MT stabilizer, Hsp70 act) | Dynein inh conf inconclusive
CCCN1C(=O)/C(=C/c2c(NCCCOC(C)C)nc3c(C)cccn3c2=O)SC1=S	Autophagy HCS active | Dynein inh conf inconclusive
CCOC(=O)CSC1=NC(=O)/C(=C\c2ccc(Cl)cc2)S1	Dynein transport -4.05 | Dynein inh conf inactive
Cc1cc(NC(=O)CCCS(=O)(=O)c2nc(-c3cccs3)cc(C(F)(F)F)n2)no1	Dynein transport -4.83 | Dynein inh conf inconclusive
CCCCOc1ccccc1NC(=O)c1ccco1	none
Cc1ccc(-c2csc(NC(=O)Cc3ccc(F)cc3)n2)o1	Dynein transport -3.91 | Dynein inh conf inactive
COc1ccc(-c2nc(Cn3c(SCc4ccc(C)cc4)nc4ccncc43)c(C)o2)cc1OC	none (no result: bCat nuc transl)
O=C(COC(=O)c1ccccc1C(=O)c1ccc(Cl)c([N+](=O)[O-])c1)NC1CC1	none
O=C(Nc1ccccc1)N(c1ccccc1)C1C=CS(=O)(=O)C1 (stereo not drawn)	none (no result: Autophagy HCS, MT stabilizer, Hsp70 act)
O=[N+]([O-])c1ccc(-n2nnnc2-c2ccccc2)c([N+](=O)[O-])c1	Dynein transport -6.59 | Dynein inh conf active
COc1ccccc1NS(=O)(=O)c1cc([N+](=O)[O-])ccc1N/N=C/c1c(C)[nH]c2ccccc12	none | Dynein inh conf inactive
CC(=O)N(C)Cc1ccc(C(=O)CCl)cc1	none | Dynein inh conf active
CCC(=O)Nc1ccc(N2CCCCC2)cc1	none
CC(=O)Nc1cccc(OCCCNC(=O)C2CCC2)c1	none (no result: Autophagy HCS, MT stabilizer, Hsp70 act)
COc1ccc(-n2ncc(Cl)c(Cl)c2=O)cc1	Dynein transport -6.8 | Dynein inh conf active
Nc1ccc2c3c(cccc13)C(=O)N(c1ccccc1)C2=O	Dynein transport -5.03 | Dynein inh conf active
NC1=NC2(CCCCC2)N=C(Nc2ccc(F)cc2F)N1	none
O=C(/C=C/C=C/c1ccccc1)c1ccco1	Dynein transport -4.33 (no result: Autophagy HCS, MT stabilizer, Hsp70 act) | Dynein inh conf inactive
CCCN1C(=O)/C(=C/c2c(N3CCNC(=O)C3CC(=O)OCC)nc3c(C)cccn3c2=O)SC1=S (stereo not drawn)	none (no result: Autophagy HCS, MT stabilizer, Hsp70 act)
CC(=O)N1CCN(c2ccc(NC(=O)c3ccc(Br)o3)cc2Cl)CC1	none
COc1ccc(-c2cc(-c3ccccc3)c(C#N)c(S(C)(=O)=O)n2)cc1	none (no result: bCat nuc transl)
Cn1ncc(S(=O)(=O)Cc2ccccc2)c(Cl)c1=O	Dynein transport -5.21 (no result: Autophagy HCS, MT stabilizer, Hsp70 act) | Dynein inh conf active
O=c1c(Cl)c(Cl)cnn1Cc1ccc(F)cc1	Dynein transport -4.9 | Dynein inh conf active
Cc1cc(Oc2ccc(-c3ccccc3)cc2)n2ncnc2n1	Dynein transport -4.7 | Dynein inh conf active
CC(=O)Cn1ncc(Br)c(Br)c1=O	Autophagy HCS active, Dynein transport -4.59 | Dynein inh conf active
CC(=O)NCc1ccc(C(=O)CCl)s1	Dynein transport -4.98 | Dynein inh conf active
CCOC(=O)C1=C(Cc2ccc(OC)cc2)C(=O)c2ccccc2C1=O	MT stabilizer 44.7 | Dynein inh conf active
CC(=O)N1CC2(NC(=O)c3ccccc3N2)c2ccccc21 (stereo not drawn)	none
Cc1ccc(CN=Cc2[nH]c3ccc(Br)c(Cl)c3c2O)cc1	Autophagy HCS active | Dynein inh conf active
COc1ccc(OC)c(NC(=O)c2cnc3ccccn3c2=O)c1	none (no result: bCat nuc transl)
CC1(C)CC(=O)C2=C(C1)Oc1nc3ccccc3cc1C2C(C#N)C#N (stereo not drawn)	Dynein transport -4.39 | Dynein inh conf active
O=S(=O)(c1ccc(-c2ccon2)s1)N1CCN(c2ccncc2)CC1	none (no result: Autophagy HCS, MT stabilizer, Hsp70 act)
COc1ccc(C2C=C(c3ccc(C)cc3)Nc3ncnn32)cc1 (stereo not drawn)	none
O=C(CCl)Nc1ccc(N2CCCCCC2)cc1	Dynein transport -6 | Dynein inh conf active
CC1=CC(C)(C)Nc2ccc(OC(=O)c3cccnc3)cc21	Dynein transport -3.56 | Dynein inh conf inactive
COc1ccc(-c2noc(-c3ccccc3C(=O)NCC3CCCO3)n2)cc1 (stereo not drawn)	none (no result: Autophagy HCS, MT stabilizer, Hsp70 act)
CCOC(=O)Cc1csc(NC(=O)c2ccc(C)cc2)n1	none
Cc1onc(-c2c(Cl)cccc2Cl)c1-c1nc2cc(Cl)ccc2c(=O)o1	Dynein transport -4.13 (no result: Autophagy HCS, MT stabilizer, Hsp70 act) | Dynein inh conf active
O=C(CCl)Nc1ccc(-c2ccccc2)cc1	Dynein transport -5.39 | Dynein inh conf active
CC(=O)NCc1ccc(C(=O)CCl)cc1	Dynein transport -6.81 | Dynein inh conf active
CC(C)(C)C(=O)Cn1ncc(Cl)c(Cl)c1=O	Autophagy HCS active, Dynein transport -6.09 | Dynein inh conf active
Cc1ccc(Sc2ccc(NC(=O)CCl)cc2)cc1C	Dynein transport -4.53 | Dynein inh conf active
O=C(N/N=C/c1ccc(N2CCCCC2)o1)c1ccccc1	Dynein transport -3.77 | Dynein inh conf inactive
N#CC12COC3(CCCCC3C1(C#N)C#N)OC2=N (stereo not drawn)	Dynein transport -5.04 (no result: Autophagy HCS, MT stabilizer, Hsp70 act) | Dynein inh conf active
Cc1cc(N2CCCC2)c(F)cc1/C=C\[N+](=O)[O-]	none | Dynein inh conf active

Screening results (PubChem)
